Measured values: ChEMBL document CHEMBL4138193, “Novel indole and triazole based hybrid molecules exhibit potent anti-adipogenic and antidyslipidemic activity by activating Wnt3a/β-catenin pathway” (Eur J Med Chem, 2018)
Activity calls are given as the source filed them. No cut-off for these calls is given here.

Experiments:
C3H 10T1/2 [1] = assay: Anti-adipogenic activity in mouse C3H10T1/2 cells assessed as reduction in lipid accumulation at early differentiation stage at 20 uM measured up to 3 days by Oil Red O staining based leica microscopy; type: functional, cell-based
How it was run: (§1)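 3T3-L1 or C3H10T1/2 cells given 20 µM compound in differentiation media for varied time periods, then stained with Oil red O. Imaged by microscopy at 10x, representative of three independent experiments.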

3T3-L1 [2] = assay: Anti-adipogenic activity in mouse 3T3L1 pre-adipocytes in differentiation media assessed as reduction in lipid accumulation at 20 uM after 20 mins in presence of beta-catenin/TCF complex inhibitor FH353 by Oil Red O staining based microscopic method; type: functional, cell-based
How it was run: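 3T3-L1 adipocytes given 20 µM compound with or without 10 µM FH353 in differentiation media, then Oil red O stained. Imaged at 20x and 40x, representative of three independent experiments.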

Mus musculus [3] = species: Mus musculus; assay: Activation of Wnt3a/beta-catenin in mouse 3T3L1 cells assessed as down-regulation of C/EBPalpha expression at 20 uM after 2 to 6 days in presence of FH353 by Western blot analysis; type: cell-based
Mus musculus [4] = species: Mus musculus; assay: Activation of Wnt3a/beta-catenin in differentiated mouse 3T3L1 cells assessed as down-regulation of PPARgamma protein expression at 20 uM after 16 to 24 hrs by Western blot analysis
How it was run: (§2)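 3T3-L1 preadipocytes grown to confluence in high-glucose DMEM/10% FBS, then given differentiation media (0.5 mM IBMX, 5 µg/ml insulin, 250 nM dexamethasone) with or without 20 µM compound. Protein isolated at set time points, lysed with protease/phosphatase inhibitors, BCA-quantified, resolved by 8–12% SDS-PAGE, immunoblotted with ECL detection. β-actin loading control, densitometry normalized to actin, n=3.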

Mus musculus [5] = species: Mus musculus; assay: Activation of Wnt3a/beta-catenin in differentiated mouse 3T3L1 cells assessed as down-regulation of C/EBPalpha protein expression at 20 uM after 16 to 24 hrs by Western blot analysis; how it was run: as §2
Mus musculus [6] = species: Mus musculus; assay: Activation of Wnt3a/beta-catenin in mouse 3T3L1 cells assessed as down-regulation of C/EBPalpha mRNA expression at 20 uM by qRT-PCR analysis; type: cell-based
How it was run: (§3)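 3T3-L1 cells differentiated with IBMX/dexamethasone/insulin media with or without 20 µM compound over the differentiation period. RNA extracted with TRIZOL, 500 ng reverse-transcribed to cDNA, then quantitative real-time PCR. Three independent experiments run in triplicate, mean ± SD, one-way ANOVA with Bonferroni posttest.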

3T3-L1 [7] = assay: Anti-adipogenic activity in mouse 3T3L1 cells assessed as reduction in lipid accumulation at early differentiation stage at 20 uM measured up to 3 days by Oil Red O staining based leica microscopy; type: functional, cell-based; how it was run: as §1
3T3-L1 [8] = assay: Upregulation of wnt3a protein expression in mouse 3T3L1 cells at 20 uM after 16 to 24 hrs by Western blot analysis; type: functional, cell-based
How it was run: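 3T3-L1 cells given MDI with or without 20 µM; protein harvested at 16 and 24 hr. Lysates in ice-cold buffer with protease and phosphatase inhibitors were BCA-quantified, run on 8–12% SDS-PAGE, transferred to nitrocellulose and probed overnight at 4 °C. Detection by chemiluminescence, normalized to β-actin; three independent experiments.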

Homo sapiens = species: Homo sapiens; assay: Anti-adipogenic activity in human differentiated MSC assessed as reduction in lipid accumulation at 5 to 20 uM after 20 mins by Oil Red O staining based microscopic method; type: functional
How it was run: (§4)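 C3H10T1/2 or hMSC adipocytes differentiated alongside 5, 10 or 20 µM compound in differentiation media, stained with Oil red O. Images taken by bright-field microscopy at 10x and 20x, representative of three independent experiments.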

C3H 10T1/2 [9] = assay: Anti-adipogenic activity in mouse differentiated C3H10T1/2 cells assessed as reduction in lipid accumulation at 5 to 20 uM after 20 mins by Oil Red O staining based microscopic method; type: functional, cell-based; how it was run: as §4
Syrian golden hamster [10] = assay: Induction of reverse cholestrol transport in high fat diet-induced dyslipidemia Syrian Golden hamster model assessed as increase in SCARB1 mRNA expression in liver at 100 mg/kg, po administered for 1 week by qRT-PCR analysis; type: functional, organism-based; conditions: Mesocricetus auratus
Mus musculus [11] = species: Mus musculus; assay: Activation of Wnt3a/beta-catenin in mouse 3T3L1 cells assessed as down-regulation of cyclinE expression at 20 uM after 16 to 24 hrs by Western blot analysis; type: cell-based
3T3-L1 [12] = assay: Anti-adipogenic activity in mouse 3T3L1 cells assessed as reduction in lipid accumulation at 20 uM measured up to 7 days by Oil Red O staining based leica microscopy; type: functional, cell-based; how it was run: as §1
Mus musculus [13] = species: Mus musculus; assay: Activation of Wnt3a/beta-catenin in mouse 3T3L1 cells assessed as down-regulation of CDK4 expression at 20 uM after 16 to 24 hrs in presence of FH353 by Western blot analysis; type: cell-based
How it was run: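 Confluent 3T3-L1 cells given differentiation media (IBMX/insulin/dexamethasone) with 20 µM compound, with or without the β-catenin/TCF inhibitor FH353 (10 µM). Proteins isolated at 16 and 24 h and Western blotted after SDS-PAGE and nitrocellulose transfer. Blocking in 5% milk/TBS-T, primary antibody overnight at 4 °C, chemiluminescent detection, β-actin control, three independent experiments.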

Mus musculus [14] = species: Mus musculus; assay: Activation of Wnt3a/beta-catenin in differentiated mouse 3T3L1 cells assessed as down-regulation of FAS protein expression at 20 uM after 16 to 24 hrs by Western blot analysis; how it was run: as §2
Syrian golden hamster [15] = assay: Induction of reverse cholestrol transport in high fat diet-induced dyslipidemia Syrian Golden hamster model assessed as reduction in liver weight at 100 mg/kg, po administered for 1 week; type: functional, organism-based; conditions: Mesocricetus auratus
How it was run: (§5)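 Male Syrian Golden hamsters on 45% kCal HFD, dosed 100 mg/kg p.o. in 0.5% NaCMC for one week, 4 per group. Food intake and body weight recorded daily. At the end, animals were saline-perfused and liver and eWAT were excised and weighed. Paraffin sections stained with H&E and imaged at 20x.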

Mus musculus [16] = species: Mus musculus; assay: Activation of Wnt3a/beta-catenin in mouse 3T3L1 cells assessed as down-regulation of CDK4 expression at 20 uM after 16 to 24 hrs by Western blot analysis; type: cell-based
How it was run: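 3T3-L1 cells given MDI differentiation media (0.5 mM IBMX, 5 µg/ml insulin, 250 nM dexamethasone) with or without 20 µM compound. Proteins isolated at 16 and 24 h and probed by Western blot for CDK2, CDK4, CDK6, cyclin D1 and D3. Densitometry normalized to actin, n=3, mean ± SD, Student t test.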

Mus musculus [17] = species: Mus musculus; assay: Activation of Wnt3a/beta-catenin in differentiated mouse 3T3L1 cells assessed as upregulation of phosphorylated LRP6 expression at 20 uM after 16 to 24 hrs by Western blot analysis; how it was run: as §2
Syrian golden hamster [18] = assay: Induction of reverse cholestrol transport in high fat diet-induced dyslipidemia Syrian Golden hamster model assessed as reduction in adipocyte hypertrophy at 100 mg/kg, po administered for 1 week by H and E staining based assay; type: functional, organism-based; conditions: Mesocricetus auratus; how it was run: as §5
Mus musculus [19] = species: Mus musculus; assay: Activation of Wnt3a/beta-catenin in mouse 3T3L1 cells assessed as down-regulation of AP2 mRNA expression at 20 uM by qRT-PCR analysis; type: cell-based; how it was run: as §3
Mus musculus [20] = species: Mus musculus; assay: Activation of Wnt3a/beta-catenin in mouse 3T3L1 cells assessed as increase in SIRT1 mRNA expression at 20 uM by qRT-PCR analysis; type: cell-based; how it was run: as §3

## Cc1ccc(S(=O)(=O)N(Cc2cn(Cc3cccc(F)c3F)nn2)Cc2cn(S(=O)(=O)c3ccc(C)cc3)c3ccccc23)cc1
C3H 10T1/2 [1]
  Activity: Active
3T3-L1 [2]
  Activity: inactive
Mus musculus [3]
  Activity: inactive
Mus musculus [4]
  Activity: Active
Mus musculus [5]
  Activity: Active
Mus musculus [6]
  Activity: Active
3T3-L1 [7]
  Activity: Active
3T3-L1 [8]
  Activity: Active
Homo sapiens
  Activity: Active
C3H 10T1/2 [9]
  Activity: Active
Syrian golden hamster [10]
  Activity: Active
Mus musculus [11]
  Activity: Active
3T3-L1 [12]
  Activity: Active
Mus musculus [13]
  Activity: inactive
Mus musculus [14]
  Activity: Active
Syrian golden hamster [15]
  Activity: Active
Mus musculus [16]
  Activity: Active
Mus musculus [17]
  Activity: Active
Syrian golden hamster [18]
  Activity: Active
Mus musculus [19]
  Activity: Active
Mus musculus [20]
  Activity: Active
